Calls of active or inactive are those of the source. No cut-off for these calls is given here.
Tests used:
[1] = species on record: Canis lupus familiaris; assay: Inhibition of FITC-geldanamycin binding to dog GST-tagged GRP94 N41 deletion mutant (69 to 337 residues) expressed in Escherichia coli BL21star (DE3) at 100 uM after 4 hrs by FP assay relative to control
[2] = Inhibition of FITC-geldanamycin binding to dog GST-tagged GRP94 N41 deletion mutant (69 to 337 residues) expressed in Escherichia coli BL21star (DE3) after 4 hrs by GM-FITC-based FP assay; parameters: species or system Canis lupus familiaris
[3] = biological target: T1, Heat shock protein HSP 90-alpha (Homo sapiens, UniProt P07900); assay: Inhibition of FITC-geldanamycin binding to human His-tagged HSP90alpha N-terminal domain (1 to 236 residues) expressed in Escherichia coli BL21star (DE3) at 100 uM after 4 hrs by FP assay relative to control
Summary of the method: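 Hsp90αN (15 nM final) with GM-FITC (6 nM final) and compound in HEPES/KCl/MgCl2 buffer pH 7.4 with NP40, DTT, BGG; 4 h at 4 °C in dark; FP at ex 485/em 535 nm; inhibition computed against GM-FITC-only and protein-plus-probe controls; n = 3.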

[4] = biological target: Endoplasmin (Homo sapiens, UniProt P14625); assay: Binding affinity to GRP94 N-domain (unknown origin)
[5] = biological target: T1, Heat shock protein HSP 90-alpha; assay: Inhibition of human recombinant HSP90alpha expressed in Escherichia coli by fluorescence polarization assay
[6] = species on record: Homo sapiens; assay: Selectivity ratio of IC50 for inhibition of human recombinant HSP90alpha expressed in Escherichia coli by fluorescence polarization assay to IC50 for inhibition of GRP94 (unknown origin)
[7] = biological target: Endoplasmin (Canis lupus familiaris, UniProt P41148); assay: Inhibition of FITC-geldanamycin binding to canine GRP94 incubated for 5 hrs by fluorescence polarization assay
[8] = biological target: T1, Heat shock protein HSP 90-alpha; assay: Inhibition of FITC-geldanamycin binding to HSP90alpha (unknown origin) incubated for 5 hrs by fluorescence polarization assay
[9] = biological target: Heat shock protein HSP90 (Homo sapiens, UniProt P07900+P08238); assay: Inhibition of FITC-geldanamycin binding to human His-tagged HSP90alpha N-terminal domain (1 to 236 residues) expressed in Escherichia coli BL21star (DE3) after 4 hrs by FP assay relative to control
[10] = biological target: T1, Heat shock protein HSP 90-alpha; assay: Inhibition of HSP90alpha in human PANC1 cells assessed as up-regulation of Hsp70 at 1 uM after 36 hrs by Western blot analysis; assay type: cell-based
Summary of the method: (§1)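 Panc-1 cells treated 36 h; total protein lysate with protease/phosphatase inhibitors; equal protein by BCA on SDS-PAGE, PVDF, Western blot for Hsp70 and Akt, β-actin loading control; AT13387 reference.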

[11] = biological target: T1, Heat shock protein HSP 90-alpha; assay: Inhibition of HSP90alpha in human PANC1 cells assessed as akt degradation at 1 uM after 36 hrs by Western blot analysis; assay type: cell-based; summary of the method: as §1

Chain of Endoplasmin (Canis lupus familiaris, UniProt P41148) (P41148 whole entry): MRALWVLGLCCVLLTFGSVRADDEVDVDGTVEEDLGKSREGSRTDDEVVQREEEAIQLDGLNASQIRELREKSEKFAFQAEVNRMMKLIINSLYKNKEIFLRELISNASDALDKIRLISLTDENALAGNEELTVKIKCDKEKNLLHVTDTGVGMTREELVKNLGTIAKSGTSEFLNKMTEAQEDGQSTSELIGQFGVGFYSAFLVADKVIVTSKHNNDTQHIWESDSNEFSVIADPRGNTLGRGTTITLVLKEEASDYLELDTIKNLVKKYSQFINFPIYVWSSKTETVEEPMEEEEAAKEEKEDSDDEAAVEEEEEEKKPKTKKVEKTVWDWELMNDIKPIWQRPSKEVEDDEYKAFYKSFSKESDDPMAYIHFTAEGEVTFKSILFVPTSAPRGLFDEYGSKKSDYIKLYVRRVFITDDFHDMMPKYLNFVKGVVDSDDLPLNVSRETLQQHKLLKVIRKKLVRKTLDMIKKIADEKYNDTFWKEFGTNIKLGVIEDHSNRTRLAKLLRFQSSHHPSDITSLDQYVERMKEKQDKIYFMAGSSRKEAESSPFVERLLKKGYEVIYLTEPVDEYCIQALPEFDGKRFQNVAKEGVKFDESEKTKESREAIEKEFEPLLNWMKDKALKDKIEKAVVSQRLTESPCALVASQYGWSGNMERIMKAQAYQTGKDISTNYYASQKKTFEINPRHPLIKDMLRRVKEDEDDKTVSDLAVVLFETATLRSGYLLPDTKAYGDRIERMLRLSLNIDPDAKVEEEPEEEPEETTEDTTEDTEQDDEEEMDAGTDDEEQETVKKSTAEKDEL
Chain of Endoplasmin (Homo sapiens, UniProt P14625) (P14625 whole entry): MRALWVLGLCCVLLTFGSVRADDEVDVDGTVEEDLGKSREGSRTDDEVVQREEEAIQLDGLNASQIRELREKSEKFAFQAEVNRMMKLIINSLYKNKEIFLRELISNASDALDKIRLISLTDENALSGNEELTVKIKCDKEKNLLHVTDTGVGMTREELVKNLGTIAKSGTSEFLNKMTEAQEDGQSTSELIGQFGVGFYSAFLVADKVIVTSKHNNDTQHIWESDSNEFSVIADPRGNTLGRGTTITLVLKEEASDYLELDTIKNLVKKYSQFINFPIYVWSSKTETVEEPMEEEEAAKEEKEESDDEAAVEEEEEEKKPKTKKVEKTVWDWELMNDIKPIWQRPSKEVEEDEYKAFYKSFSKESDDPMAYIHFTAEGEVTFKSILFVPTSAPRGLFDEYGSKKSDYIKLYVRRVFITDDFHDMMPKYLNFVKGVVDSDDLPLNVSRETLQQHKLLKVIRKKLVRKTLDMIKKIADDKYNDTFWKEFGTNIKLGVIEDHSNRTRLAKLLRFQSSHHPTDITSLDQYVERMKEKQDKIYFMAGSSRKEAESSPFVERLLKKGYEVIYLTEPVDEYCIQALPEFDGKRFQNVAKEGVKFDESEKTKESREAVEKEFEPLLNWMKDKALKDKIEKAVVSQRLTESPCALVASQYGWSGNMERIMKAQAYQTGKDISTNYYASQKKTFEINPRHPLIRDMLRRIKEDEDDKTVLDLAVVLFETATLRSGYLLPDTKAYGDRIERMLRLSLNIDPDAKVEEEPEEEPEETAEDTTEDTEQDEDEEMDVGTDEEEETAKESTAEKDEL

inhibition [1]	IC50 [2]	inhibition (INH) [3]	SMILES	other results
92%	2.06 µM	Not Active	CCc1ccccc1-c1ccc(N[C@H]2CC[C@H](O)CC2)c(C(N)=O)c1	–
88%	0.37 µM	Not Active	CC(N)C(=O)N1CCC(Nc2ccc(-c3ccc(C(C)C)cc3)cc2C(N)=O)CC1 (stereo unspecified)	–
100%	0.47 µM	Not Active	CC(C)c1ccc(-c2ccc(NC3CCNCC3)c(C(N)=O)c2)cc1	–
100%	2.72 µM	Not Active	NC(=O)c1cc(-c2ccccc2Cl)ccc1N[C@H]1CC[C@H](O)CC1	–
100%	0.5 µM	Not Active	COc1ccc(-c2ccc(N[C@H]3CC[C@H](O)CC3)c(C(N)=O)c2)cc1	–
89%	11.5 µM	Not Active	COc1ccccc1-c1ccc(N[C@H]2CC[C@H](O)CC2)c(C(N)=O)c1	–
100%	0.097 µM	–	CC1(C)CC(=O)c2c(C(F)(F)F)nn(-c3ccc(C(N)=O)c(N[C@H]4CC[C@H](O)CC4)c3)c2C1 [SNX-2112]	–
90%	1.81 µM	Not Active	Cc1ccccc1-c1ccc(N[C@H]2CC[C@H](O)CC2)c(C(N)=O)c1	–
–	–	–	C#CCCCn1cnc(N)c2nc(Sc3ccc(C)cc3C)nc1-2	IC50 [4]: 11.8 µM; IC50 [5]: > 250 µM; Ratio IC50 [6]: > 21
96%	2.32 µM	Not Active	CC(C)CNc1ccc(-c2ccc(C(C)C)cc2)cc1C(N)=O	–
96%	0.22 µM	Not Active	CC(C)c1ccc(-c2ccc(NC3CCN(C(=O)CCN)CC3)c(C(N)=O)c2)cc1	–
81%	0.46 µM	Not Active	Cc1cccc(-c2ccc(N[C@H]3CC[C@H](O)CC3)c(C(N)=O)c2)c1C	–
100%	0.053 µM	Not Active	CCCc1ccc(-c2ccc(N[C@H]3CC[C@H](O)CC3)c(C(N)=O)c2)cc1	–
–	–	–	COC(=O)c1c(O)cc(O)c(Cl)c1CCC(=O)NC1=CC(=O)C(OC)=CC1=O	Kd [7]: 0.52 µM; Kd [8]: 0.87 µM
95%	0.13 µM	Not Active	CC(C)c1ccc(-c2ccc(N[C@H]3CCOC3)c(C(N)=O)c2)cc1	–
0%	–	Not Active	NC(=O)c1cc(-c2ccc(-n3cccc3)cc2)ccc1N[C@H]1CC[C@H](O)CC1	–
100%	0.6 µM	Not Active	NC(=O)c1cc(-c2ccc(Cl)c(Cl)c2)ccc1N[C@H]1CC[C@H](O)CC1	–
100%	0.21 µM	Not Active	CC(C)c1ccc(-c2ccc(NC3CCN(C(=O)CN)CC3)c(C(N)=O)c2)cc1	–
100%	0.71 µM	Not Active	Cc1ccc(-c2ccc(N[C@H]3CC[C@H](O)CC3)c(C(N)=O)c2)cc1C	–
100%	0.055 µM	Not Active	CC(=O)N1CCC(Nc2ccc(-c3ccc(C(C)C)cc3)cc2C(N)=O)CC1	–
96%	0.93 µM	Not Active	COCCNc1ccc(-c2ccc(C(C)C)cc2)cc1C(N)=O	–
100%	0.007 µM	Not Active	CCc1ccc(-c2ccc(N[C@H]3CC[C@H](O)CC3)c(C(N)=O)c2)cc1	–
100%	0.31 µM	Not Active	NC(=O)c1cc(-c2cccc(Cl)c2Cl)ccc1N[C@H]1CC[C@H](O)CC1	–
100%	0.073 µM	Not Active	CC(C)c1ccc(-c2ccc(NC3CCOCC3)c(C(N)=O)c2)cc1	–

inhibition [1]	IC50 [2]	inhibition (INH) [3]	SMILES	other results
91%	0.45 µM	Not Active	CC(C)c1ccc(-c2ccc(NC3CCN(C(=O)C(N)C(C)C)CC3)c(C(N)=O)c2)cc1 (stereo unspecified)	–
97%	0.37 µM	Not Active	CC(C)c1ccc(-c2ccc(NC3CCCCC3)c(C(N)=O)c2)cc1	–
inactive	–	Not Active	CC(C)c1ccc(-c2ccc(NCC3CCCCC3)c(C(N)=O)c2)cc1	–
100%	0.15 µM	Not Active	CC(C)c1ccc(-c2ccc(NC3CCN(C(=O)CCCCCN)CC3)c(C(N)=O)c2)cc1	–
100%	2.03 µM	Not Active	NC(=O)c1cc(-c2cccc(Cl)c2)ccc1N[C@H]1CC[C@H](O)CC1	–
100%	0.02 µM	–	CC(C)c1cc(C(=O)N2Cc3ccc(CN4CCN(C)CC4)cc3C2)c(O)cc1O [ONALESPIB]	IC50 [9]: 0.022 µM; inhibition (INH) [10]: Active; inhibition (INH) [11]: Active
66%	24.7 µM	Not Active	NC(=O)c1cc(-c2cc(Cl)cc(Cl)c2)ccc1N[C@H]1CC[C@H](O)CC1	–
100%	0.34 µM	Not Active	Cc1ccc(-c2ccc(N[C@H]3CC[C@H](O)CC3)c(C(N)=O)c2)cc1	–
0%	–	Not Active	NC(=O)c1cc(-c2cccc3ccccc23)ccc1N[C@H]1CC[C@H](O)CC1	–
100%	1.42 µM	Not Active	Cc1cccc(C)c1-c1ccc(N[C@H]2CC[C@H](O)CC2)c(C(N)=O)c1	–
91%	1.22 µM	Not Active	Cc1ccc(-c2ccc(N[C@H]3CC[C@H](O)CC3)c(C(N)=O)c2)c(C)c1	–
89%	3.11 µM	Not Active	CC(C)c1ccc(-c2ccc(NC3CCCC3)c(C(N)=O)c2)cc1	–
93%	2.77 µM	Not Active	NC(=O)c1cc(-c2ccccc2)ccc1N[C@H]1CC[C@H](O)CC1	–
100%	0.14 µM	Not Active	NC(=O)c1cc(-c2c(Cl)cccc2Cl)ccc1N[C@H]1CC[C@H](O)CC1	–
92%	0.47 µM	Not Active	CC[C@H](C)[C@H](N)C(=O)N1CCC(Nc2ccc(-c3ccc(C(C)C)cc3)cc2C(N)=O)CC1	–
100%	0.79 µM	Not Active	CC(C)(C)c1ccc(-c2ccc(N[C@H]3CC[C@H](O)CC3)c(C(N)=O)c2)cc1	–
72%	19.7 µM	Not Active	Cc1cc(C)cc(-c2ccc(N[C@H]3CC[C@H](O)CC3)c(C(N)=O)c2)c1	–
100%	1.16 µM	Not Active	Cc1cccc(-c2ccc(N[C@H]3CC[C@H](O)CC3)c(C(N)=O)c2)c1	–
75%	12.6 µM	Not Active	NC(=O)c1cc(-c2ccc3ccccc3c2)ccc1N[C@H]1CC[C@H](O)CC1	–
100%	1.11 µM	Not Active	Cc1cc(C)c(-c2ccc(N[C@H]3CC[C@H](O)CC3)c(C(N)=O)c2)c(C)c1	–
100%	4.75 µM	Not Active	COc1cccc(-c2ccc(N[C@H]3CC[C@H](O)CC3)c(C(N)=O)c2)c1	–
89%	0.48 µM	Not Active	CC(C)C[C@H](N)C(=O)N1CCC(Nc2ccc(-c3ccc(C(C)C)cc3)cc2C(N)=O)CC1	–
100%	0.49 µM	Not Active	CCOc1ccc(-c2ccc(N[C@H]3CC[C@H](O)CC3)c(C(N)=O)c2)cc1	–
100%	0.17 µM	Not Active	NC(=O)c1cc(-c2ccc(Cl)cc2)ccc1N[C@H]1CC[C@H](O)CC1	–

— ChEMBL document CHEMBL4152387, “Discovery of a Potent Grp94 Selective Inhibitor with Anti-Inflammatory Efficacy in a Mouse Model of Ulcerative Colitis” (J Med Chem, 2018)
